# From PubChem
# CHT allo act: human CHT allosteric activation; CHT-expressing cells, membrane potential dye, choline EC20; hits give high values; LV-AA mutant CHT in HEK293 cells; B-score at 10 µM; 310,000 tested, 0.49% active; AID 488977;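 active means initial fluorescence not abnormally high and integrated response B-score, plate-corrected, over 3 SD above library mean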
# CHT block: human CHT choline transport inhibition | Q9GZV3 | CHT-expressing cells, membrane potential dye, choline response; hits give low values | B-score at 10 µM | 310,000 tested, 0.86% active;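 active means B-score over 3 SD under the library average, and starting fluorescence ratio not unusually high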;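 further: choline stimulus applied at its EC90 after an EC20 pre-addition; B-score computed on integrated fluorescence ratio after choline addition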
# ANO1 activ: mouse TMEM16A channel activation, primary screen; Q8BHY3; 340,000 tested, 0.3% active; B-score at 10 µM; AID 623877; HEK293 TMEM16A/YFP-H148Q/I152L, iodide quench fluorescence; hits give low values;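 active means fluorescence-ratio B-score plate-corrected deviation score at least 3 library SD below zero, with starting fluorescence score within 5 deviations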;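 further: channel opened by trigger with iodide after compound preincubation; score built on the fluorescence ratio of max minus min over baseline; more negative score means more quench and so TMEM16A activation or potentiation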
# Target sequence (Q8BHY3 whole entry, looked up): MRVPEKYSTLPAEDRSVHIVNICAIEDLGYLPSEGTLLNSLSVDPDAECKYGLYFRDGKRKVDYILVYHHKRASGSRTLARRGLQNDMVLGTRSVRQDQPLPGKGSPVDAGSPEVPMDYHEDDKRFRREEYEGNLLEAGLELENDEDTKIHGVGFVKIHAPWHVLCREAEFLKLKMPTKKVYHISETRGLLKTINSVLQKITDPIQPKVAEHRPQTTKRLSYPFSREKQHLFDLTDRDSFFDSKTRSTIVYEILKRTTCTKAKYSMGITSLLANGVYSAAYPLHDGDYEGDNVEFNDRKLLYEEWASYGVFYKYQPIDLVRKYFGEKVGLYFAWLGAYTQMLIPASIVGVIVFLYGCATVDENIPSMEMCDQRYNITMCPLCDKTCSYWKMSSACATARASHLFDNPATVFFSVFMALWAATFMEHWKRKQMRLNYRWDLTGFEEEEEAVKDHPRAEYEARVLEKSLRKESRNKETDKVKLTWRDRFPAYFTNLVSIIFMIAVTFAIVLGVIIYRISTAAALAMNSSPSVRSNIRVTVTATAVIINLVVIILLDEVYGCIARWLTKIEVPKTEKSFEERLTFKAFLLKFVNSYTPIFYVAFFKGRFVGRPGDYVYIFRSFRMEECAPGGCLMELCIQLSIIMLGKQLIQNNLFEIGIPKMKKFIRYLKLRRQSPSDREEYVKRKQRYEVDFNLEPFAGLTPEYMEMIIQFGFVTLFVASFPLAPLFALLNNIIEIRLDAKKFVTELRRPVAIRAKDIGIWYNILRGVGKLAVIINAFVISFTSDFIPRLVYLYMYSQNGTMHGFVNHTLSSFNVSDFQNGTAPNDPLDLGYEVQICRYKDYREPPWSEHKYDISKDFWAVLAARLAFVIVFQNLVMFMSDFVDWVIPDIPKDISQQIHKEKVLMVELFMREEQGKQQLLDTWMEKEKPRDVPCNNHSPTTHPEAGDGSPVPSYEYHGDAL
# ANO1 block: mouse TMEM16A channel inhibition, primary screen | HEK293 TMEM16A/YFP iodide influx fluorescence, ionomycin | normalized B-score (activity score, 25-100; higher = stronger inhibition) at 10 µM | 310,000 tested, 1.2% active | Q8BHY3;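 active means ratio plate-corrected score three or more library SD toward inhibition, starting fluorescence score within five deviations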;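 further: score derived from kinetic fluorescence span divided by baseline fluorescence per well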
# VIM-2 inh: blocks Pseudomonas aeruginosa VIM-2 metallo-beta-lactamase; 290,000 tested, 0.89% active; inhibition, % at 5.6 µM; purified VIM-2, nitrocefin hydrolysis, epi-absorbance fluorescence; AID 1527;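 active means inhibition above the mean of all tested compounds plus 3 SD, cutoff set per screening run, cut at about 7.5% in these data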;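 further: red hydrolysis product quenches plate fluorescence so inhibitors raise well fluorescence; 0% = enzyme with DMSO and 100% = DMSO without enzyme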
# IMP-1 inh: inhibitors of Pseudomonas aeruginosa IMP-1 metallo-beta-lactamase | inhibition, % at 5.6 µM | AID 1556 | 290,000 tested, 0.45% active | purified IMP-1, nitrocefin hydrolysis, epi-absorbance fluorescence;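 active means inhibition above the mean plus 3 SD of all compounds in the same screening run, cut at about 4.5% in these data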;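 further: 0% = IMP-1 with DMSO and 100% = DMSO wells lacking enzyme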
#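 System – purified recombinant IMP-1 beta-lactamase · Input – IMP-1 dispensed at 0.2 nM · Timing – 15 min preincubation plus 25 min reaction at 25 °C · Signal – Epi-absorbance fluorescence, 480 nm excitation, 530 nm emission · Measure – percent IMP-1 inhibition derived from blank-referenced optical density · Controls – Enzyme-plus-DMSO low control, enzyme-free DMSO high control · Replication – singlicate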
# Starred values were filed as active, the others as inactive; i = inactive; x = no result given. Shown are actives, neighbours in structure and some others; about 3.4% of the full set was active somewhere.
SMILES,CHT allo act,CHT block,ANO1 activ,ANO1 block,VIM-2 inh,IMP-1 inh
Cc1cc(C)n(C(=O)/C(C#N)=N\Nc2ccccc2[N+](=O)[O-])n1,i,i,i,i,-3,-2
Cc1ccc(S(=O)(=O)Cc2cc(F)c([N+](=O)[O-])cc2[N+](=O)[O-])cc1,i,-6.4*,i,i,3,3
Cc1cc2c(SCC(=O)NCC3CCCO3)ncnc2s1 (stereo unspecified),x,x,i,x,1,0
C=CCN1C(=O)C2C(C(=O)NC3CCCC3)C3C=CC2(O3)C1C(=O)NC1CCCC1 (stereo unspecified),i,i,i,i,-6,-4
COc1ccc(C(=O)c2cc([N+](=O)[O-])ccc2N2CCOCC2)cc1,10*,i,i,i,-2,1
O=C(C1CCN(S(=O)(=O)c2ccc(Br)s2)CC1)N1CCCCC1,i,i,i,i,0,-2
Cc1cc2c(cc1S(=O)(=O)N1CCN(c3cccc(C)c3C)CC1)OCCN2C,i,i,i,i,-2,-2
COc1ccc(NC(=O)C2=CC(c3ccc(C)cc3)=NS(=O)(=O)N2C)cc1OC,i,i,i,i,0,-1
Cc1ccc(C(=O)Nc2cccc3ccccc23)cc1,i,i,i,i,-3,-3
O=C(O[C@@H]1OC2COC(=O)c3cc(O)c(O)c(O)c3-c3c(cc(O)c(O)c3O)C(=O)O[C@@H]([C@H]1O)[C@@H]2O)c1cc(O)c(O)c(O)c1,i,i,i,i,-1,8.8*
COc1ccccc1N(C)S(=O)(=O)c1ccc(C(=O)Nc2cc(OC)c(OC)c(OC)c2)cc1,x,x,i,x,x,x
NC(=O)C[n+]1cccc2ccccc21,i,i,i,i,3,3
CCc1cccc(OCCOC(=O)CNS(=O)(=O)c2ccc(NC(C)=O)cc2)c1,x,x,i,x,x,x
CCn1c(CNc2cccc(Cl)c2)nnc1SCC(=O)OC1CCCCC1,i,i,i,i,-3,-4
COc1cccc2[nH]c3c(N4CCc5ccccc5C4)ncnc3c12,i,i,x,i,-1,-3
CCCCNC(=O)OCC(CC)NC(=O)OCC(C)C (stereo unspecified),i,i,i,i,-4,8.7*
CCCCn1c(N)c(N(CCOC)C(=O)COC(=O)c2cc(CCC)c(C)s2)c(=O)[nH]c1=O,i,i,i,i,x,x
CC(=O)Nc1ccc(C(=O)COC(=O)c2cccs2)c(F)c1,x,x,i,x,x,x
COC(=O)CSc1nnc2n1C(C)(C)Cc1ccccc1-2,i,i,i,i,-2,-3
CNS(=O)(=O)c1cccc(C(=O)OCC(=O)c2cc(C)n(CC3CCCO3)c2C)c1 (stereo unspecified),x,x,i,x,x,x
CC(=O)c1c(C)[nH]c(C(=O)Nc2c(C)n(C)n(-c3ccccc3)c2=O)c1C,i,i,i,100*,-1,-3
COc1ccc(Br)cc1/C=N/n1c(-c2ccccc2)n[nH]c1=S,i,i,i,i,-3,-4
C#CCOCCOCCOCCNc1nc(N2CCN(C(=O)CCCCCCCCCCNC(=O)[C@H](CCCCN)n3cc(C[C@@H](C)CC)nn3)CC2)nc(N2CCN(C(=O)CCCCCCCCCCNC(=O)[C@H](CCCCN)n3cc(C[C@@H](C)CC)nn3)CC2)n1,i,i,-22*,25*,x,x
Cc1nn(C)c(C)c1Sc1ccc(Br)cc1,i,i,i,25*,-2,-2
C=CCNC(=O)CN1c2cccc3cccc(c23)S1(=O)=O,i,i,-6.6*,i,0,-2
SMILES,CHT allo act,CHT block,ANO1 activ,ANO1 block,VIM-2 inh,IMP-1 inh
CCc1nc(SCC(=O)N2CCN(C(=O)c3ccco3)CC2)c2c3c(sc2n1)CCCC3,i,i,i,i,9.7*,-2
Cc1ccc2c(C)c(C(=O)N3CCC(O)(c4ccccc4)CC3)oc2c1C,i,i,i,i,-2,-2
COc1cc([N+](=O)[O-])ccc1-c1ccc(/C=N/NC(=O)c2ccccc2O)o1,x,x,x,x,-4,-4
Cc1c(-n2c(SCC(=O)O)nnc2-c2ccccc2Br)c(=O)n(-c2ccccc2)n1C,i,i,i,i,12*,-3
COc1ccc(C(=O)CC2OC(=O)c3ccccc32)cc1OC (stereo unspecified),i,i,i,i,0,4.9*
Clc1ccc(-c2nnc3sc(-c4ccccn4)nn23)cc1,x,x,x,x,-1,-5
Cc1cc(C)cc(NC(=S)Nc2ccc(Cl)c(Cl)c2)c1,i,i,-9.6*,100*,0,-1
CCN=C1S/C(=C\c2cc(OCC)c(O)cc2Br)C(=O)N1CC,i,i,i,i,7.8*,-1
CCCN(CCC)CCNC(=O)c1cc2c(=O)n(C)c3ccccc3c2n1C,i,i,i,i,22*,-4
CCC(=O)c1ccc(OCC(=O)NCc2ccccc2CN2CCCC2)cc1,x,x,i,x,x,x
CCn1c2nc(SCCN3CCOCC3)nnc2c2cc(C)cc(C)c21,i,i,i,i,12*,-4
COc1cc(NC(=O)COc2ccc(-n3ccnc3)cc2)cc(OC)c1,i,i,i,i,7,-4
CSCCC(NC(=O)COc1ccccc1)C(=O)N(C)Cc1ccc(SC)cc1 (stereo unspecified),x,x,i,x,x,x
COc1ccc(C)cc1Nc1n[n+](-c2ccccc2)c(-c2c(Cl)cccc2Cl)s1,i,i,x,100*,-1,-2
Cc1[nH]n(-c2ccccc2)c(=O)c1/C=N/N1CCOCC1,i,i,-7.4*,i,-3,-4
CCN(CC(=O)Nc1ccc(NC(C)=O)cc1)C(=O)CCN1C(=O)C2CC=CCC2C1=O (stereo unspecified),x,x,i,x,x,x
CC1CCCN(C(=O)c2ccc3c(c2NCCO)C(=O)c2ccccc2C3=O)C1 (stereo unspecified),i,-5.4*,i,i,2,-6
O=C(Nc1ccc2oc(-c3ccccc3)nc2c1)c1ccc2c(c1)OCCO2,i,i,i,25*,-2,0
O=S(=O)(c1ccc(Cl)c(NC(=S)N/N=C/c2c(F)cccc2F)c1)N1CCOCC1,i,i,i,i,10*,-3
Cc1ccc2[nH]c(C(=O)O)c(-c3ccccc3)c2c1,i,i,i,i,9.9*,3
CCOC(=O)N1N=C(CC)CC1(O)C(F)(F)F (stereo unspecified),i,i,-11*,i,1,3
